Most compounds without a hit are left out; they make up all but 3% or so of the library.
Tn7 DDE FP: inhibitors of Tn7 peptide binding to human fibrin DD(E); inhibition, % at 8.3 µM; FP displacement of FITC-Tn7 peptide from fibrin DD(E); 0% = median of compound wells per plate; P02675; 370,000 tested, 0.13% active;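 active = inhibition above the mean of compounds falling within the control limits plus 3 SD of them, cut at about 14% in these data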;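 also: 0% = plate median of compound wells and 100% = 10 µM Aha-Tn7 peptide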
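Test system – human fibrin DD(E) · Times – 10 min preincubation, 3 h with tracer, room temperature · Detection – fluorescence polarization of the labelled Tn7 tracer · Measure – percent inhibition normalized to high-control wells · Benchmarks – high control wells with 10 µM unlabelled Aha-Tn7 peptide (full inhibition) · Repeats – singlicate testing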
NRP1-CendR mod: modulators of CendR peptide binding to human neuropilin-1; AID 602438; FAM-RPARPAR peptide binding to NRP-1, fluorescence polarization; 360,000 tested, 0.85% active; inhibition, % at 25 µM; O14786;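 active = inhibition or corrected inhibition above about 18%, plus a signal ratio from 0.5 to 1.5, limit read from the data, passing the limit was not always enough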
Tn6 DDE FP: disrupts Tn6 cyclic peptide binding to fibrin D-Dimer-E complex | P02675 | Fibrin DD(E) TRITC-Tn6 fluorescence polarization displacement | inhibition, % at 8.3 µM | 370,000 tested, 0.21% active;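 active = inhibition above a per-campaign cutoff: mean of compounds within control limits plus 3 SD, cut at about 15% in these data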;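 also: 0% = median of all compound wells on the plate and 100% = blocking peptide control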
PLC-gamma1 inh: inhibitors of human phospholipase C gamma1. P19174. purified PLC-gamma1, fluorogenic substrate, fluorescence. inhibition, % at 12.2 µM. 370,000 tested, 0.84% active; in the data active = inhibition above about 9.5%
PLCb3 inh: PLC-beta3 (human) inhibition, primary screen. Q01970. Purified PLC-beta3, fluorogenic substrate, fluorescence. inhibition, % at 12.2 µM. 370,000 tested, 0.18% active. AID 720704; in the data active = inhibition above about 11%;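 also: 0% = median of compound wells on plate and 100% = full blocker control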
KLK7 zymogen act: activators of human kallikrein-7 zymogen | P49862 | purified proKLK7, EDANS-DABCYL substrate fluorescence; 100% is mature enzyme control, 0% vehicle | activation, % at 7 µM | 370,000 tested, 0.9% active | AID 652039;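 active = activation above the mean of all tested compounds plus 3 SD, computed per campaign excluding outliers beyond control limits, cut at about 13% in these data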
Tn6 DDE ctr: counter-screen hit for Tn6 peptide-fibrin DD(E) binding disruption | shares compounds with Tn6 DDE FP | TRITC-Tn6 fluorescence polarization displacement; 0% = median of compound wells, not DMSO | inhibition, % at 8.3 µM | 680 tested, 2% active;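 active = inhibition above the mean of test compounds lying between the control limits plus 3 SD of those, cut at about 14% in these data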;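 also: 0% = median of compound wells and 100% = wells with Aha-Tn7 blocking peptide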
DDE Tn6 confirm: DD(E)-Tn6 binding inhibition, FP confirmation. shares compounds with Tn6 DDE FP. FP displacement of TRITC-Tn6 peptide from DD(E); 0% = per-plate median of test wells. inhibition, % at 8.3 µM. 680 tested, 10% active;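 active = inhibition above the mean of compounds lying within the control limits plus 3 SD, cut at about 16% in these data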;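 also: 100% = high control wells holding a competing inhibitor peptide at 10 µM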
Starred values were filed as active, the others as inactive.

`CCN(CC)C(=O)CC[C@@H]1CC[C@]2(CCCN(Cc3ccncc3)C2)O1` gave Tn7 DDE FP 7, Tn6 DDE FP 0, PLC-gamma1 inh -3, PLCb3 inh 1 and KLK7 zymogen act 0.
CN1C2=N[C@H](c3ccccc3)CC(=O)N2/C(=C\c2ccccc2)C1Cc1ccccc1 (some centres not stated) was read as Tn7 DDE FP 5, Tn6 DDE FP -5, PLC-gamma1 inh -7, PLCb3 inh -10 and KLK7 zymogen act 0.
`CCC(=O)NC(Nc1sc2c(c1C(=O)OC)CCN(C)C2)(C(F)(F)F)C(F)(F)F` gave Tn7 DDE FP 2, NRP1-CendR mod -11, Tn6 DDE FP 17*, PLC-gamma1 inh -5, PLCb3 inh -6, KLK7 zymogen act 0, Tn6 DDE ctr 1 and DDE Tn6 confirm 0.
For COc1cc2c(c(OC)c1)[C@H](/C=C/c1ccccc1)[C@@H]([C@H](O)CO)OC2 the results were Tn7 DDE FP -1, Tn6 DDE FP -1, PLC-gamma1 inh -1, PLCb3 inh -1 and KLK7 zymogen act 0.
Screening Cc1cc(-c2cc(NC(=O)Cc3c[nH]c4ccccc34)ccc2Nc2cccnc2)ccc1F returned Tn7 DDE FP 1, Tn6 DDE FP -5, PLC-gamma1 inh 0, PLCb3 inh -1 and KLK7 zymogen act -1.
For CCCCCc1c(-c2cccc(OC)c2)ncn1CCc1ccccc1OC the results were Tn7 DDE FP -8, NRP1-CendR mod 13, Tn6 DDE FP -11, PLC-gamma1 inh 4, PLCb3 inh -1 and KLK7 zymogen act 1.
For COc1ccc(-n2c(=S)[nH]c3cc(C(=O)Nc4ccc(OC)c(OC)c4)ccc3c2=O)cc1 the results were Tn7 DDE FP -2, NRP1-CendR mod -11, Tn6 DDE FP 17*, PLC-gamma1 inh 1, PLCb3 inh 3, KLK7 zymogen act 0, Tn6 DDE ctr -3 and DDE Tn6 confirm -12.
O=C(Nc1ccc2nn(-c3ccccc3)nc2c1)c1ccc(Br)o1 was read as Tn7 DDE FP 3, NRP1-CendR mod -9, Tn6 DDE FP 17*, PLC-gamma1 inh -20, PLCb3 inh -56, KLK7 zymogen act -1, Tn6 DDE ctr 1 and DDE Tn6 confirm -3.
For COc1ccc2c(c1)CCCN2C(=O)C1CCCN(S(=O)(=O)c2ccc(C)c(C)c2)C1 (configuration not stated) the results were Tn7 DDE FP 4, Tn6 DDE FP 0, PLC-gamma1 inh 1, PLCb3 inh 1 and KLK7 zymogen act 0.
`Cc1ccc(-c2nc(C3CCCN(S(=O)(=O)c4ccc(Cl)s4)C3)no2)cc1` (configuration not stated) gave Tn7 DDE FP 9, Tn6 DDE FP -1, PLC-gamma1 inh -2, PLCb3 inh -1 and KLK7 zymogen act 0.
O=C(CCS(=O)(=O)c1ccc(Cl)cc1)N1CCN(c2ccc(F)cc2)CC1 was read as Tn7 DDE FP 0, NRP1-CendR mod 1, Tn6 DDE FP 18*, PLC-gamma1 inh 0, PLCb3 inh -3, KLK7 zymogen act 0, Tn6 DDE ctr 6 and DDE Tn6 confirm -4.
Screening CNC(=O)C[C@@H]1CC[C@@H]2[C@H](COc3ccc(NC(=O)c4cccc(F)c4)cc3C(=O)N2C)O1 returned Tn7 DDE FP 8, Tn6 DDE FP 1, PLC-gamma1 inh -2, PLCb3 inh 3 and KLK7 zymogen act 0.
`Cc1cc2c(N)cccc2nn1` gave Tn7 DDE FP 5, NRP1-CendR mod 41*, Tn6 DDE FP active, PLC-gamma1 inh -18, PLCb3 inh -30, KLK7 zymogen act 0, Tn6 DDE ctr 0 and DDE Tn6 confirm 18*.
Screening COc1ccc(S[C@]2(C(=O)N3CCN(c4ncccn4)CC3)CC(=O)N(C(=O)Nc3ccc(C)c(Cl)c3)[C@@H]2c2ccc(OC)cc2)cc1 returned Tn7 DDE FP 3, Tn6 DDE FP 3, PLC-gamma1 inh 0, PLCb3 inh 0 and KLK7 zymogen act 0.
Screening COc1ccc(S(=O)(=O)n2nc(-c3ccc(Cl)cc3)cc2N)cc1OC returned Tn7 DDE FP 2, NRP1-CendR mod -14, Tn6 DDE FP 0, PLC-gamma1 inh -1, PLCb3 inh 4 and KLK7 zymogen act 0.
O=c1[nH]nc(CNc2ccc(O)cc2)c2ccccc12 was read as Tn7 DDE FP 0, NRP1-CendR mod -4, Tn6 DDE FP 16*, PLC-gamma1 inh -43, PLCb3 inh -52, KLK7 zymogen act 0, Tn6 DDE ctr -7 and DDE Tn6 confirm -3.
COC(=O)c1sc2nc(C)cc(C)c2c1N was read as Tn7 DDE FP -2, NRP1-CendR mod 12, Tn6 DDE FP -7, PLC-gamma1 inh inactive, PLCb3 inh inactive and KLK7 zymogen act 1.
Screening CC(OC(=O)c1cccc([N+](=O)[O-])c1)C(=O)N1CCc2ccccc21 (configuration not stated) returned Tn7 DDE FP -12, NRP1-CendR mod 10, Tn6 DDE FP 16*, PLC-gamma1 inh 5, PLCb3 inh -5, KLK7 zymogen act 0, Tn6 DDE ctr 3 and DDE Tn6 confirm 1.
Screening CN1[C@H](Cc2ccccc2)COc2cccc(N3CCCC3)c2S1(=O)=O returned Tn7 DDE FP -4, Tn6 DDE FP 3, PLC-gamma1 inh -3, PLCb3 inh -5 and KLK7 zymogen act 1.
Cc1cc(NC(=O)COC(=O)c2ccc([N+](=O)[O-])cc2Cl)no1 was read as Tn7 DDE FP -4, NRP1-CendR mod 2, Tn6 DDE FP 98*, PLC-gamma1 inh 3, PLCb3 inh -2, KLK7 zymogen act 1, Tn6 DDE ctr -5 and DDE Tn6 confirm -7.
Screening O=C(NC1CC1)c1cccc2c1C(=O)c1ccc(N3CCC(N4CCCCC4)CC3)cc1S2(=O)=O returned Tn7 DDE FP -5, NRP1-CendR mod -109, Tn6 DDE FP 18*, PLC-gamma1 inh -92, PLCb3 inh -124, KLK7 zymogen act 1, Tn6 DDE ctr -3 and DDE Tn6 confirm 0.
Cc1cc(C(=O)O[C@H]2CCC[C@]3(C(=O)N(Cc4ccccc4)c4ccccc43)[C@H]2NC(=O)CCc2ccccc2)no1 was read as Tn7 DDE FP -10, Tn6 DDE FP -2, PLC-gamma1 inh 0, PLCb3 inh 0 and KLK7 zymogen act 1.
